From PMC11913021 (Journal of Medicinal Chemistry, 2024) come the findings set out here.

For one data set, the target named is T1, PLD1 (Homo sapiens, UniProt Q13393).
T1 sequence (Q13393 1-1074): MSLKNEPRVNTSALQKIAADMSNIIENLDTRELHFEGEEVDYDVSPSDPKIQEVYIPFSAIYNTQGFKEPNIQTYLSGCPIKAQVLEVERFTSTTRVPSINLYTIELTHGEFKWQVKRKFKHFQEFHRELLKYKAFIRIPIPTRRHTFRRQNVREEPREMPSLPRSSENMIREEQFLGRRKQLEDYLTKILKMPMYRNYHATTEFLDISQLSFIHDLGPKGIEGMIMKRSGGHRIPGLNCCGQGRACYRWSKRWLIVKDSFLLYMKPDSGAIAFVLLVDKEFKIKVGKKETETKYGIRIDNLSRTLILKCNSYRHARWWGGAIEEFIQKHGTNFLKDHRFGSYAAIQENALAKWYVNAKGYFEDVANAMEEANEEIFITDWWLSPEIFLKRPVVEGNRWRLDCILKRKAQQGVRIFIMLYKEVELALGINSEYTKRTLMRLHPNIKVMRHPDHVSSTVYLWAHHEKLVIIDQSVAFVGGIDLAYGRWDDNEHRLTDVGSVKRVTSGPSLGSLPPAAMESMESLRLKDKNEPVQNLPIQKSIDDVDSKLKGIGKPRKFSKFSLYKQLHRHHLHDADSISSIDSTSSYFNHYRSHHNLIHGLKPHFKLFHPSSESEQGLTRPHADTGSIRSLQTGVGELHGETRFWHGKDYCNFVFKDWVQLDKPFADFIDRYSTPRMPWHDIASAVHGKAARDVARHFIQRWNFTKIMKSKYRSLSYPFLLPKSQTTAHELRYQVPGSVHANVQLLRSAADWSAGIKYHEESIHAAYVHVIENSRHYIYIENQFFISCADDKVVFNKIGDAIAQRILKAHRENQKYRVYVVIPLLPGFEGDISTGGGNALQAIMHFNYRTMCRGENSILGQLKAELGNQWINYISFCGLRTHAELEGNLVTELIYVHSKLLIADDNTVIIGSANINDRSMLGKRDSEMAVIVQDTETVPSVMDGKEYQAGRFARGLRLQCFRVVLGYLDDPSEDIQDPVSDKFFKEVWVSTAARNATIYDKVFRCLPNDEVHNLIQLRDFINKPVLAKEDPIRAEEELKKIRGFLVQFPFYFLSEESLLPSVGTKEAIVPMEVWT
The data set can be described thus: Drug affinity responsive target stability. It counts as binding. Particulars: DARTS with immunoblotting. In outline:
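A549 cells lysed in buffer with protease and phosphatase inhibitors. Cleared supernatant incubated with test compound for 1 h at RT, then digested with Pronase for 10 min at RT. Digestion stopped with SDS loading buffer and boiling at 100 °C for 5 min. PLD1 was detected by immunoblot, with β-tubulin as control.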
(In western blotting, separated proteins are transferred to a membrane and probed.)

A further data set concerns the target T2, F789A mutant PLD1 (Homo sapiens, UniProt Q13393, F827A).
T2 sequence (Q13393 1-1036 isoform Q13393-2 F789A): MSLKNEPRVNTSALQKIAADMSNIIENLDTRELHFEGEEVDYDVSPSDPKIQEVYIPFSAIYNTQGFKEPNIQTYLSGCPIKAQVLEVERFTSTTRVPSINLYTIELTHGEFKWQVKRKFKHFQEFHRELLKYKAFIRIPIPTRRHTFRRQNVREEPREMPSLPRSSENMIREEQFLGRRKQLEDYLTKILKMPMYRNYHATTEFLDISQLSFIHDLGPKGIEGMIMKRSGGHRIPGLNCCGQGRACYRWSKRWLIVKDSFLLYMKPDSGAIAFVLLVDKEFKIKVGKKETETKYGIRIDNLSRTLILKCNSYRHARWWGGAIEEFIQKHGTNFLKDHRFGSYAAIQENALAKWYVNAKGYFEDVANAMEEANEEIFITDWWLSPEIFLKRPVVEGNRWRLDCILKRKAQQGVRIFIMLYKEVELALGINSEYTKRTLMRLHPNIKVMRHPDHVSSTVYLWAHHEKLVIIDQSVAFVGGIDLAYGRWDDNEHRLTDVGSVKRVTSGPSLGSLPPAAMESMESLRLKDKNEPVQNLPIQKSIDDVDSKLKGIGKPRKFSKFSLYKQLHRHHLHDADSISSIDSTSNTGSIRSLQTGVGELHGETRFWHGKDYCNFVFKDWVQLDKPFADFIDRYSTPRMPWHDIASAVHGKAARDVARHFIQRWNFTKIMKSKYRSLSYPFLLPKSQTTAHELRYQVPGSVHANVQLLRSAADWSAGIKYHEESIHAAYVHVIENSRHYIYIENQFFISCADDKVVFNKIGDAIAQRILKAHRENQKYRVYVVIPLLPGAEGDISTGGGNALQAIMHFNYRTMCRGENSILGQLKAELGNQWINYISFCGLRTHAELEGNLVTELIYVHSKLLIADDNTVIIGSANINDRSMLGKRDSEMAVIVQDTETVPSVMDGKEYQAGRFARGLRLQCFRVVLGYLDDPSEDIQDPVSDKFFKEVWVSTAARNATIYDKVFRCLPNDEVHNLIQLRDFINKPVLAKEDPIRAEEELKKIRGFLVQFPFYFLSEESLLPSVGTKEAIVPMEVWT
Put plainly: PLD activity assay in F789A mutant PLD1-transfected cells. It counts as cell-based.

The nature of data set [1]: Body weight of normal C57BL/6 mice without cancer cells. It counts as in vivo, mouse. The settings on record: oral, C57BL/6 without cancer cells, vs untreated.

“N-(3,5-Bis(trifluoromethyl)phenyl)-3-(1H-indol-3-yl)propanamide [3r]”: the “stability of PLD1 against Pronase” value on PLD1 was “increased stability”. In addition, on F789A mutant PLD1, the PLD activity entry was “did not significantly inhibit”. In addition, the “weight of the normal mice” value in data set [1] is listed as “no effect”.
